Measurements published in ChEMBL document CHEMBL3421607, “Design, synthesis and antibacterial activity of cinnamaldehyde derivatives as inhibitors of the bacterial cell division protein FtsZ” (Eur J Med Chem, 2015).
Values after ≈ are worked out from the molar mass of the structure shown.

Key:
[1] = tested on: Staphylococcus epidermidis; test: Antibacterial activity against penicillin-resistant Staphylococcus epidermidis clinical isolates after 24 hrs by broth microdilution method; format: functional
Bacillus subtilis [2] = test: microbe, parasite or virus in culture; format: functional; settings: ATCC 9372, 24 h
Pseudomonas aeruginosa [3] = test: microbe, parasite or virus in culture; format: functional; settings: ATCC 27853, 24 h
Staphylococcus aureus [4] = test: microbe, parasite or virus in culture; format: functional; settings: ATCC 25923, 24 h
Staphylococcus aureus [5] = test: microbe, parasite or virus in culture; format: functional; settings: ATCC 29213, 24 h
Staphylococcus aureus [6] = test: Antibacterial activity against penicillin-resistant Staphylococcus aureus clinical isolates after 24 hrs by broth microdilution method; format: functional
Streptococcus pyogenes [7] = test: Antibacterial activity against penicillin-susceptible Streptococcus pyogenes clinical isolates after 24 hrs by broth microdilution method; format: functional
Bacillus subtilis [8] = test: microbe, parasite or virus in culture; format: functional; settings: ATCC 9372, 5 h
Pseudomonas aeruginosa [9] = test: microbe, parasite or virus in culture; format: functional; settings: ATCC 27853, 5 h
Streptococcus pyogenes [10] = test: Antibacterial activity against penicillin-resistant Streptococcus pyogenes clinical isolates after 24 hrs by broth microdilution method; format: functional
Staphylococcus aureus [11] = test: microbe, parasite or virus in culture; format: functional; settings: ATCC 25923, 5 h
Escherichia coli [12] = test: microbe, parasite or virus in culture; format: functional; settings: ATCC 25922, 24 h
Escherichia coli [13] = test: microbe, parasite or virus in culture; format: functional; settings: ATCC 25922, 5 h
[14] = tested on: Staphylococcus epidermidis; test: Ratio of cinnamic acid MIC to compound MIC for Staphylococcus epidermidis; format: functional
[15] = tested on: Staphylococcus epidermidis; test: Ratio of curcumin MIC to compound MIC for Staphylococcus epidermidis; format: functional
[16] = tested on: Staphylococcus epidermidis; test: Ratio of ciprofloxacin MIC to compound MIC for Staphylococcus epidermidis; format: functional
[17] = biological target: T1, Cell division protein FtsZ (Escherichia coli K-12) (UniProt P0A9A6); test: Inhibition of Escherichia coli ATCC 25922 recombinant N-His6-tagged FtsZ polymerization expressed in Escherichia coli BL21(DE3) by light scattering assay
T1 sequence (whole entry): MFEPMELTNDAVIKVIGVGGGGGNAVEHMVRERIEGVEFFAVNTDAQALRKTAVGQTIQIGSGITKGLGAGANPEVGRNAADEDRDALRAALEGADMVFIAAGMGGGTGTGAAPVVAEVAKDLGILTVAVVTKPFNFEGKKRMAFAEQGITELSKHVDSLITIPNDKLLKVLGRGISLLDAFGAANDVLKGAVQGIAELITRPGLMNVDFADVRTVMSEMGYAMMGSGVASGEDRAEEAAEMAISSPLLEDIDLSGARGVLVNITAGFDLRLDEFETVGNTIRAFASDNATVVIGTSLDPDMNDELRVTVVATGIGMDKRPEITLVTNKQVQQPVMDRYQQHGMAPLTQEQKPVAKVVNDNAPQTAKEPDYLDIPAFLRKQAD
Summary of the method: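 E. coli FtsZ (N-His6, expressed in BL21(DE3), Ni-affinity purified) at 12 µM in 50 mM MES, 5 mM MgCl2, 50 mM KCl, pH 6.5 with compound at various concentrations, 2% DMSO, 30°C. Right-angle light scattering at 400 nm (excitation and emission). 120 s baseline, then polymerization started with 2 mM GTP and followed for 2000 s.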

[18] = biological target: T1, Cell division protein FtsZ (Escherichia coli K-12); test: Inhibition of Escherichia coli ATCC 25922 recombinant N-His6-tagged FtsZ polymerization expressed in Escherichia coli BL21(DE3) incubated for 15 mins prior to GTP addition measured after 390 mins by malachite green staining-based GTPase assay; settings: in the assay text read “30 mins” for “390 mins”
Summary of the method: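 Purified N-His6 E. coli FtsZ (10 µM) in 50 mM MES, 5 mM MgCl2, 50 mM KCl, pH 6.5 with compound at varying concentrations (2% DMSO), preincubated 15 min at room temperature. 50 μM GTP then added for 30 min at 37°C. Released phosphate measured by Malachite Green reagent (20% v/v) at A620, background-subtracted and read against a phosphate standard curve.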

CCCCNC(=O)/C=C/c1ccc(Cl)cc1Cl [N-BUTYL-3-(2,4-DICHLOROPHENYL)ACRYLAMIDE]
MIC [1]: > 128 µg/mL
MIC (Bacillus subtilis [2]): > 128 µg/mL
MIC (Pseudomonas aeruginosa [3]): 128 µg/mL (≈ 470 µM)
MIC (Staphylococcus aureus [4]): > 128 µg/mL
MIC (Staphylococcus aureus [5]): > 128 µg/mL
MIC (Staphylococcus aureus [6]): > 128 µg/mL
MIC (Streptococcus pyogenes [7]): 64 µg/mL (≈ 235 µM)
MIC (Bacillus subtilis [8]): > 128 µg/mL
MIC (Pseudomonas aeruginosa [9]): > 128 µg/mL
MIC (Streptococcus pyogenes [10]): 128 µg/mL (≈ 470 µM)
MIC (Staphylococcus aureus [11]): > 128 µg/mL
MIC (Escherichia coli [12]): > 128 µg/mL
MIC (Escherichia coli [13]): > 128 µg/mL

Cc1nc2ccccc2n1C(=O)/C=C/c1ccccc1Cl
MIC [1]: 4 µg/mL (≈ 13.5 µM)
MIC (Bacillus subtilis [2]): 128 µg/mL (≈ 431 µM)
MIC (Pseudomonas aeruginosa [3]): 128 µg/mL (≈ 431 µM)
Ratio [14]: >32
Ratio [15]: >32
MIC (Staphylococcus aureus [4]): 32 µg/mL (≈ 108 µM)
MIC (Staphylococcus aureus [5]): 128 µg/mL (≈ 431 µM)
MIC (Staphylococcus aureus [6]): 64 µg/mL (≈ 216 µM)
MIC (Streptococcus pyogenes [7]): > 128 µg/mL
MIC (Bacillus subtilis [8]): > 128 µg/mL
MIC (Pseudomonas aeruginosa [9]): 128 µg/mL (≈ 431 µM)
MIC (Staphylococcus aureus [11]): 16 µg/mL (≈ 53.9 µM)
MIC (Escherichia coli [12]): 128 µg/mL (≈ 431 µM)
MIC (Escherichia coli [13]): 128 µg/mL (≈ 431 µM)
Ratio [16]: >32

COc1cc(/C=C/C(=O)n2c(C)nc3ccccc32)cc(OC)c1OC
MIC [1]: 128 µg/mL (≈ 363 µM)
MIC (Bacillus subtilis [2]): > 128 µg/mL
MIC (Pseudomonas aeruginosa [3]): > 128 µg/mL
MIC (Staphylococcus aureus [4]): > 128 µg/mL
MIC (Staphylococcus aureus [5]): > 128 µg/mL
MIC (Staphylococcus aureus [6]): > 128 µg/mL
MIC (Streptococcus pyogenes [7]): 128 µg/mL (≈ 363 µM)
MIC (Bacillus subtilis [8]): > 128 µg/mL
MIC (Pseudomonas aeruginosa [9]): > 128 µg/mL
MIC (Streptococcus pyogenes [10]): 128 µg/mL (≈ 363 µM)
MIC (Staphylococcus aureus [11]): 64 µg/mL (≈ 182 µM)
MIC (Escherichia coli [12]): 128 µg/mL (≈ 363 µM)
MIC (Escherichia coli [13]): > 128 µg/mL

Cc1nc2ccccc2n1C(=O)/C=C/c1ccc(F)cc1
MIC [1]: 16 µg/mL (≈ 57.1 µM)
MIC (Bacillus subtilis [2]): 128 µg/mL (≈ 457 µM)
MIC (Pseudomonas aeruginosa [3]): 128 µg/mL (≈ 457 µM)
inhibition [17]: Dose-dependent effect
MIC (Staphylococcus aureus [4]): 16 µg/mL (≈ 57.1 µM)
inhibition [18]: Dose-dependent effect
MIC (Staphylococcus aureus [5]): > 128 µg/mL
MIC (Staphylococcus aureus [6]): 64 µg/mL (≈ 228 µM)
MIC (Streptococcus pyogenes [7]): 128 µg/mL (≈ 457 µM)
MIC (Bacillus subtilis [8]): > 128 µg/mL
MIC (Pseudomonas aeruginosa [9]): > 128 µg/mL
MIC (Streptococcus pyogenes [10]): 64 µg/mL (≈ 228 µM)
MIC (Staphylococcus aureus [11]): 0.5 µg/mL (≈ 1.78 µM)
MIC (Escherichia coli [12]): 128 µg/mL (≈ 457 µM)
MIC (Escherichia coli [13]): > 128 µg/mL

COc1ccc(/C=C/C(=O)n2c(C)nc3ccccc32)cc1OC
MIC [1]: > 128 µg/mL
MIC (Bacillus subtilis [2]): > 128 µg/mL
MIC (Pseudomonas aeruginosa [3]): 128 µg/mL (≈ 397 µM)
MIC (Staphylococcus aureus [4]): > 128 µg/mL
MIC (Staphylococcus aureus [5]): > 128 µg/mL
MIC (Staphylococcus aureus [6]): > 128 µg/mL
MIC (Streptococcus pyogenes [7]): 64 µg/mL (≈ 199 µM)
MIC (Bacillus subtilis [8]): > 128 µg/mL
MIC (Pseudomonas aeruginosa [9]): > 128 µg/mL
MIC (Streptococcus pyogenes [10]): 64 µg/mL (≈ 199 µM)
MIC (Staphylococcus aureus [11]): 64 µg/mL (≈ 199 µM)
MIC (Escherichia coli [12]): 128 µg/mL (≈ 397 µM)
MIC (Escherichia coli [13]): 128 µg/mL (≈ 397 µM)

COc1ccc(NC(=O)/C=C/c2ccc(Cl)cc2Cl)cc1
MIC [1]: > 128 µg/mL
MIC (Bacillus subtilis [2]): > 128 µg/mL
MIC (Pseudomonas aeruginosa [3]): > 128 µg/mL
MIC (Staphylococcus aureus [4]): > 128 µg/mL
MIC (Staphylococcus aureus [5]): > 128 µg/mL
MIC (Staphylococcus aureus [6]): > 128 µg/mL
MIC (Streptococcus pyogenes [7]): 128 µg/mL (≈ 397 µM)
MIC (Bacillus subtilis [8]): > 128 µg/mL
MIC (Pseudomonas aeruginosa [9]): > 128 µg/mL
MIC (Streptococcus pyogenes [10]): 128 µg/mL (≈ 397 µM)
MIC (Staphylococcus aureus [11]): > 128 µg/mL
MIC (Escherichia coli [12]): > 128 µg/mL
MIC (Escherichia coli [13]): > 128 µg/mL

CCCNC(=O)/C=C/c1ccc(Cl)cc1Cl [3-(2,4-DICHLOROPHENYL)-N-PROPYLACRYLAMIDE]
MIC [1]: > 128 µg/mL
MIC (Bacillus subtilis [2]): > 128 µg/mL
MIC (Pseudomonas aeruginosa [3]): 128 µg/mL (≈ 496 µM)
MIC (Staphylococcus aureus [4]): > 128 µg/mL
MIC (Staphylococcus aureus [5]): > 128 µg/mL
MIC (Staphylococcus aureus [6]): > 128 µg/mL
MIC (Streptococcus pyogenes [7]): 128 µg/mL (≈ 496 µM)
MIC (Bacillus subtilis [8]): 32 µg/mL (≈ 124 µM)
MIC (Pseudomonas aeruginosa [9]): > 128 µg/mL
MIC (Streptococcus pyogenes [10]): > 128 µg/mL
MIC (Staphylococcus aureus [11]): 64 µg/mL (≈ 248 µM)
MIC (Escherichia coli [12]): 128 µg/mL (≈ 496 µM)
MIC (Escherichia coli [13]): > 128 µg/mL
